From ChEMBL document CHEMBL1955724, “Synthesis, antimicrobial and anticancer activities of a novel series of diphenyl 1-(pyridin-3-yl)ethylphosphonates” (Bioorg Med Chem, 2012)
≈ marks a conversion by molar mass, not a printed value.

What was measured:
Saccharomyces cerevisiae [1] = assay: Antifungal activity against Saccharomyces cerevisiae after 24 to 48 hrs by agar disc diffusion method; format: functional
Summary of the method: (§1)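 Filter-paper discs (5 mm) were impregnated with compound in DMSO at […]. Nutrient agar was seeded with 100 µL inoculum: 5 × 10^5 for bacteria, 4 × 10^4 for yeasts. Controls were ciprofloxacin discs for bacteria, amphotericin B discs for yeasts, and DMSO blanks. Plates were held at 37 °C for 24–48 h; zone diameter (mm) given as triplicate mean ± SD.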

Escherichia coli [2] = assay: Antibacterial activity against Escherichia coli NCIM2065 after 24 to 48 hrs by agar disc diffusion method; format: functional; summary of the method: as §1
Saccharomyces cerevisiae [3] = assay: Antifungal activity against Saccharomyces cerevisiae at 10 mg after 24 to 48 hrs by agar well diffusion method; format: functional; settings: read-out: DIZ
Summary of the method: (§2)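 Cut-plug well assay: each well filled with 10 mg of powdered compound. Bacteria were on nutrient agar (peptone, beef extract, NaCl) at pH 7, and yeasts on Sabouraud agar (glucose, peptone) at pH 6.0. Plates were incubated at 30 °C for 24–48 h, and inhibition zone diameters were measured in triplicate.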

Staphylococcus aureus [4] = assay: Antibacterial activity against Staphylococcus aureus ATCC 25292 after 24 to 48 hrs by agar disc diffusion method; format: functional; summary of the method: as §1
[5] = Ratio of IC50 for human HepG2 cells to LD50 for Artemia salina
Candida albicans [6] = assay: Antifungal activity against Candida albicans after 24 to 48 hrs by agar disc diffusion method; format: functional; summary of the method: as §1
[7] = Toxicity in Artemia salina assessed as mortality at 1000 ug/mL after 72 hrs; format: organism-based; settings: in vivo, read-out: Activity
Summary of the method: (§3)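 Artemia salina larvae, 20 per 5 mL saline vial, were exposed to compound at […]. Three replicates were run per concentration. Living larvae were counted after 72 h, with data as mean ± SD.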

[8] = Toxicity in Artemia salina assessed as mortality after 72 hrs; format: organism-based; settings: in vivo, read-out: LD50; summary of the method: as §3
HepG2 = assay: Cytotoxicity against human HepG2 cells after 72 hrs by sulforhodamine B assay; format: functional, cell-based; settings: HepG2, 72 h
Escherichia coli [9] = assay: Antibacterial activity against Escherichia coli NCIM2065 at 10 mg after 24 to 48 hrs by agar well diffusion method; format: functional; settings: read-out: DIZ; summary of the method: as §2
[10] = Ratio of IC50 for human MCF7 cells to LD50 for Artemia salina
Candida albicans [11] = assay: Antifungal activity against Candida albicans at 10 mg after 24 to 48 hrs by agar well diffusion method; format: functional; settings: read-out: DIZ; summary of the method: as §2
Bacillus subtilis [12] = assay: Antibacterial activity against Bacillus subtilis PC1219 after 24 to 48 hrs by agar disc diffusion method; format: functional; summary of the method: as §1
Bacillus subtilis [13] = assay: Antibacterial activity against Bacillus subtilis PC1219 at 10 mg after 24 to 48 hrs by agar well diffusion method; format: functional; settings: read-out: DIZ; summary of the method: as §2
[14] = (§4) Toxicity in Artemia salina assessed as mortality at 100 ug/mL after 72 hrs; format: organism-based; settings: in vivo, read-out: Activity; summary of the method: as §3
MCF7 = assay: Cytotoxicity against human MCF7 cells after 72 hrs by sulforhodamine B assay; format: functional, cell-based; settings: MCF7, 72 h
Staphylococcus aureus [15] = assay: Antibacterial activity against Staphylococcus aureus ATCC 25292 at 10 mg after 24 to 48 hrs by agar well diffusion method; format: functional; settings: read-out: DIZ; summary of the method: as §2
Artemia salina = assay: as §4; format: organism-based; settings: in vivo, 72 h; summary of the method: as §3

| Compound | MIC (Saccharomyces cerevisiae [1]) [µg/mL] | MIC (Escherichia coli [2]) [µg/mL] | zone of inhibition at 10000 µg/disc (Saccharomyces cerevisiae [3]) [mm] | MIC (Staphylococcus aureus [4]) [µg/mL] | Ratio [5] | MIC (Candida albicans [6]) [µg/mL] | mortality at 72 h, 1000 ug/mL [7] [%] | LC50 at 72 h [8] [µg/mL] | IC50 (HepG2) [µg/mL] | zone of inhibition at 10000 µg/disc (Escherichia coli [9]) [mm] | Ratio [10] | zone of inhibition at 10000 µg/disc (Candida albicans [11]) [mm] | MIC (Bacillus subtilis [12]) [µg/mL] | zone of inhibition at 10000 µg/disc (Bacillus subtilis [13]) [mm] | mortality at 72 h, 100 ug/mL [14] [%] | IC50 (MCF7) [µg/mL] | zone of inhibition at 10000 µg/disc (Staphylococcus aureus [15]) [mm] | Activity (Artemia salina) |
| --- | --- | --- | --- | --- | --- | --- | --- | --- | --- | --- | --- | --- | --- | --- | --- | --- | --- | --- |
| CC(Nc1ccc(Cl)cc1)(c1cccnc1)P(=O)(Oc1ccccc1)Oc1ccccc1 (centres undefined) | 10 (≈ 21.5 µM) | 10 (≈ 21.5 µM) | 23 | 10 (≈ 21.5 µM) | 0.415 | 10 (≈ 21.5 µM) | 100 | 38 (≈ 81.7 µM) | 15.8 (≈ 34 µM) | 20 | 0.463 | 23 | 10 (≈ 21.5 µM) | 25 | 15 | 17.6 (≈ 37.9 µM) | 21 | – |
| CC(Nc1ccccc1)(c1cccnc1)P(=O)(Oc1ccccc1)Oc1ccccc1 (centres undefined) | 10 (≈ 23.2 µM) | 100 (≈ 232 µM) | 14 | 10 (≈ 23.2 µM) | 0.019 | 10 (≈ 23.2 µM) | 60 | 915 (≈ 2130 µM) | 17.3 (≈ 40.2 µM) | 13 | 0.02 | 13 | 10 (≈ 23.2 µM) | 15 | – | 18.2 (≈ 42.3 µM) | 12 | Non-toxic |
| Cc1ccc(NC(C)(c2cccnc2)P(=O)(Oc2ccccc2)Oc2ccccc2)cc1 (centres undefined) | 10 (≈ 22.5 µM) | 10 (≈ 22.5 µM) | 16 | 50 (≈ 112 µM) | 0.16 | 10 (≈ 22.5 µM) | 10 | 83 (≈ 187 µM) | 13.3 (≈ 29.9 µM) | 22 | 0.243 | 17 | 10 (≈ 22.5 µM) | 15 | – | 20.2 (≈ 45.4 µM) | 19 | – |
| CC(Nc1ccc(O)cc1)(c1cccnc1)P(=O)(Oc1ccccc1)Oc1ccccc1 (centres undefined) | 10 (≈ 22.4 µM) | 10 (≈ 22.4 µM) | 16 | 10 (≈ 22.4 µM) | 0.017 | 10 (≈ 22.4 µM) | 60 | 1000 (≈ 2240 µM) | 17.1 (≈ 38.3 µM) | 20 | 0.02 | 15 | 10 (≈ 22.4 µM) | 20 | – | 19.6 (≈ 43.9 µM) | 21 | Non-toxic |
| CC(NNc1ccccc1)(c1cccnc1)P(=O)(Oc1ccccc1)Oc1ccccc1 (centres undefined) | 10 (≈ 22.4 µM) | 10 (≈ 22.4 µM) | 27 | 10 (≈ 22.4 µM) | 0.02 | 10 (≈ 22.4 µM) | 60 | 843 (≈ 1890 µM) | 17.6 (≈ 39.5 µM) | 32 | 0.023 | 26 | 10 (≈ 22.4 µM) | 26 | – | 19.4 (≈ 43.6 µM) | 28 | Non-toxic |
| C[C@@H]1[C@H](O)[C@@H](C)/C=C/C=C/C=C/C=C/C=C/C=C/C=C/[C@H](O[C@@H]2O[C@H](C)[C@@H](O)[C@H](N)[C@@H]2O)C[C@@H]2O[C@](O)(C[C@@H](O)C[C@@H](O)[C@H](O)CC[C@@H](O)C[C@@H](O)CC(=O)O[C@H]1C)C[C@H](O)[C@H]2C(=O)O [AMPHOTERICIN B] | 15 (≈ 16.2 µM) | – | – | – | – | 15 (≈ 16.2 µM) | – | – | – | – | – | – | – | – | – | – | – | – |
| O=C(O)c1cn(C2CC2)c2cc(N3CCNCC3)c(F)cc2c1=O [CIPROFLOXACIN] | – | 5 (≈ 15.1 µM) | – | 5 (≈ 15.1 µM) | – | – | – | – | – | – | – | – | 5 (≈ 15.1 µM) | – | – | – | – | – |
